# Results collected from several papers.
# Compare with care: the assays were run in different laboratories.
# Target: Cyclin-dependent kinase 2 (CDK2, Homo sapiens, UniProt P24941)
# Method: competition with immobilised ligand
Structure (SMILES),assay,conditions,remaining binding [%]
CCN1CCN(Cc2ccc(C(=O)Nc3ccc(C)c(Oc4ccc5c(c4)CC(=O)N5)c3)cc2C(F)(F)F)CC1,binding,1 µM,82
O=C(Nc1c[nH]nc1C(=O)NC1CCNCC1)c1cc(F)cc(F)c1,binding,1 µM,98
Cc1cc(C)c(-n2ccn3nc(-c4cccnc4)cc23)cc1NC(=O)c1cc(C#N)cc(S(F)(F)(F)(F)F)c1,cell-free assay,0.1 µM,99
N#Cc1ccccc1CSc1nnc2c(n1)[nH]c1ccccc12,binding,10 µM,82
O=C(c1ccc(Nc2ncc(Cl)c(-c3cc4ccccc4s3)n2)cc1)N1CCC(N2CCCC2)CC1,binding,1 µM,12
COc1cnc(Nc2cccc(S(N)(=O)=O)c2)nc1N1CCN(c2ccccc2)C(=O)C1,binding,1 µM,97
Cc1cnc(Nc2ccc(C(=O)N3CCC(N4CCCC4)CC3)cc2)nc1-c1cc2ccccc2s1,binding,1 µM,35
CN(CCCC(F)(F)F)c1nccc(-c2cnn3ncccc23)n1,binding,1 µM,100
COc1ncc2cc3ccccc3nc2c1C#N,cell-free assay,5 µM,100
O=C(c1ccc(Nc2ncc(Cl)c(-c3ccc(Cl)s3)n2)cc1)N1CCC(N2CCCC2)CC1,binding,1 µM,27
COc1ccc2c(c1)O[C@H](c1ccc(OC)c(OC)c1)C[C@@H]2NC(=O)C1(c2ccc3c(c2)OC(F)(F)O3)CC1,cell-free assay,1 µM,100
C[C@H]1CCN(c2nccc(-c3cnn4ncccc34)n2)C1,binding,1 µM,95
COc1ccc2cc(OCC3(C(=O)O)CN(C(=O)c4ccc(F)cc4)C3)ccc2c1,cell-free assay,1 µM,91
C[C@@H]1CN(c2ccc3ncc(-c4ccc5[nH]nc(C6CC6)c5c4)n3n2)C[C@H](C)O1,binding,0.5 µM,84
CNC(=O)[C@@H]1CC[C@@H](n2c(-c3ccc4cnccc4c3)nc3ccc(C(=O)NCc4cccc(C(N)=O)c4)cc32)C1,binding,1 µM,100
Nc1cnc(N2CCc3cc(S(=O)(=O)Nc4c(F)cc(Cl)cc4F)cc(N4CCCC4=O)c32)nc1,cell-free assay,1 µM,100
